“And” between values parts separate entries of the source, which are not always exact repeats. Equal entries are not always repeated. “Also recorded” adds a separate entry of the source. Structures can show the parent of a compound that is named as a salt. Marks after values point to notes of the source that are not given here.
Legend:
[1] = type: in vivo, BALB/c mice; conditions: range over organs after topical NE treatment; listed as PM
Method in brief: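 Healthy female BALB/c mice, 7–9 weeks (N = 3/group), received 50 μL NE topically at the tail base every three days for 15 days. ClAlPc groups were irradiated (672 ± 40 nm, 7 min, 20 J/cm2) 30 min post-application. Six days after treatment, liver, spleen, kidney and treated skin (20–25 mg) were macerated, sonicated and centrifuged 10 min at 10,000 rpm. Supernatants were taken up in Trizma buffer pH 7.8, and PM was measured by C18 HPLC after 1-fluoro-2,4-dinitrobenzene derivatization.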

[2] = tested on: Intracellular amastigotes of L. (V.) braziliensis; test: Intracellular amastigote inhibition in transformed THP-1 cells; type: cell-based, Leishmania (Viannia) braziliensis
Method in brief: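 PMA-differentiated (72 h) THP-1 cells infected with latent-phase L. (V.) braziliensis MHOM/BR/75/M2903 promastigotes, 8 × 10^5 cells/mL. Exposed 24 h to NE serial dilutions (1:2–1:1,000), vehicle, ClAlPc (0.04–20 µM) or PM (244.0–121,827.0 µM) solutions. Then 400–700 nm light, 32°C, 32 min, 5 J/cm2, or kept non-irradiated, followed by 24 h dark. Giemsa counts of infected/uninfected cells give % inhibition versus untreated controls. PI = % inhibition at 0 J/cm2 / % at 5 J/cm2.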

[3] = tested on: THP-1 cell; test: THP-1 cell toxicity; type: cell-based, Human
Method in brief: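 Non-infected THP-1 cells were PMA-transformed (72 h) and seeded at 8 × 10^5 cells/mL. Treated 24 h with NE serial dilutions (1:2–1:1,000), vehicle, or ClAlPc/PM solutions. Irradiated at 37°C with 400–700 nm light, 32 min, 5 J/cm2, or left non-irradiated, then incubated 24 h in the dark. Viability read by MTT; % toxicity calculated relative to untreated controls.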

[4] = tested on: cutaneous leishmaniasis; conditions: different CL topical formulations alone or combined; cited from earlier work
[5] = tested on: Promastigotes of L. (V.) braziliensis (MHOM/BR/75/M2903); test: Promastigote inhibition; type: cell-based, Leishmania (Viannia) braziliensis
[6] = Ex vivo skin permeation and retention test; type: in vitro ADME, mice
[7] = dilution 100 (0.4 µM ClAlPc), PDT + (5 J/cm^2)
[8] = dilution 1,000, PDT + (5 J/cm^2)

Row | Compound | % of inhibition (mean ± SD), Intracellular amastigotes ([2]; dilution 50, PDT + (5 J/cm^2)) | % of inhibition (mean ± SD), Intracellular amastigotes ([2]; dilution 50, PDT −) | % of inhibition (mean ± SD), Intracellular amastigotes [2, 7] | % of inhibition (mean ± SD), Intracellular amastigotes ([2]; dilution 100, PDT −) | % of inhibition (mean ± SD), Intracellular amastigotes ([2]; dilution 300, PDT + (5 J/cm^2)) | % of inhibition (mean ± SD), Intracellular amastigotes ([2]; dilution 300, PDT −) | % of inhibition (mean ± SD), Intracellular amastigotes ([2]; dilution 500, PDT + (5 J/cm^2)) | % of inhibition (mean ± SD), Intracellular amastigotes ([2]; dilution 500, PDT −) | % of inhibition (mean ± SD), THP-1 cell ([3]; dilution 2, PDT + (5 J/cm^2)) | % of inhibition (mean ± SD), THP-1 cell ([3]; dilution 2, PDT −) | % of inhibition (mean ± SD), THP-1 cell ([3]; dilution 10, PDT + (5 J/cm^2)) | % of inhibition (mean ± SD), THP-1 cell ([3]; dilution 10, PDT −) | % of inhibition (mean ± SD), THP-1 cell ([3]; dilution 100, PDT + (5 J/cm^2)) | % of inhibition (mean ± SD), THP-1 cell ([3]; dilution 100, PDT −) | % of inhibition (mean ± SD), THP-1 cell [3, 8] | % of inhibition (mean ± SD), THP-1 cell ([3]; dilution 1,000, PDT −) | % of inhibition (mean ± SD), Promastigotes ([5]; dilution 2, PDT + (5 J/cm^2)) | % of inhibition (mean ± SD), Promastigotes ([5]; dilution 2, PDT −) | % of inhibition (mean ± SD), Promastigotes ([5]; dilution 10, PDT + (5 J/cm^2)) | % of inhibition (mean ± SD), Promastigotes ([5]; dilution 10, PDT −) | other results
1 | NC[C@@H]1O[C@H](O[C@H]2[C@@H](O)[C@H](O[C@@H]3[C@@H](O)[C@H](N)C[C@H](N)[C@H]3O[C@H]3O[C@H](CO)[C@@H](O)[C@H](O)[C@H]3N)O[C@@H]2CO)[C@H](N)[C@@H](O)[C@@H]1O [PM (s), paromomycin sulfate] | 54.1 ± 2.6% | 60.6 ± 2.4% | 46.6 ± 2.8% | 48.5 ± 5.8% | 30.3 ± 2.8% | 27.3 ± 8.1% | 0% | 2.3 ± 1.1% | 78.7 ± 5.3% | 79.2 ± 3.0% | 34.3 ± 5.2% | 33.1 ± 3.5% | 18.6 ± 5.1% | 17.9 ± 8.0^a % | 0.7 ± 1.0% | 0.3 ± 0.6% | 78.7 ± 5.9% | 78.5 ± 3.3% | 98.5 ± 1.4% | 98.4 ± 1.6% | Concentrations of PM detected in organs [1]: 27.3 - 292.5 μM/25 mg and 27.26 - 292.49 μM/25 mg; Healing rates (clinical efficacy) [4]: 53.3 to 90.0%; % of inhibition (mean ± SD), Promastigotes [5, 7]: 99.9 ± 0.0%; % of inhibition (mean ± SD), Promastigotes ([5]; dilution 100, PDT −): 99.9 ± 0.0%; % of inhibition (mean ± SD), Promastigotes [5, 8]: 100%; % of inhibition (mean ± SD), Promastigotes ([5]; dilution 1,000, PDT −): 100%
2 | chloroaluminium phthalocyanine [ClAlPc (s)] | 93.4 ± 2.8% | 2.8 ± 0.3% | 65.8 ± 4.7% | 0.5 ± 0.8% | 21.8 ± 7.0^a % | 0.4 ± 0.0% | 6.9 ± 2.1^a % | 0% | 97.8 ± 0.6% | 4.5 ± 1.7% | 97.6 ± 0.5% | 0% | 49.1 ± 4.8% | 0% | 13.8 ± 4.1% | 0% | 100% | 0.3 ± 0.7% | 100% | 1.0 ± 1.0% | ClAlPc retained in the epidermis/dermis ([6]; after 24 h): 26.27 μM/cm^2; ClAlPc retained by the stratum corneum ([6]; after 24 h, tape stripping): 143.97 μM/cm^2; ClAlPc skin permeation (receptor compartment) ([6]; any time point up to 24 h): No skin ClAlPc permeation was observed; also recorded: did not permeate through the skin; % of inhibition (mean ± SD), Promastigotes ([5]; dilution 100, PDT −): 0%; % of inhibition (mean ± SD), Promastigotes [5, 8]: 0%; % of inhibition (mean ± SD), Promastigotes ([5]; dilution 1,000, PDT −): 0%

— publication PMC8258284 (Infection & Chemotherapy, 2021)
